Experimental data: ChEMBL document CHEMBL1649469, “Pharmacokinetics of nikkomycin Z after single rising oral doses” (Antimicrob Agents Chemother, 2009)

Assays:
[1] = Cmax in healthy human at 2000 […], po administered as single dose measured after 72 hrs by HPLC method; assay type: ADME, organism-based; set-up: route oral; conditions: in vivo
Outline: (§1)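 Healthy fasting male volunteers, two groups of six, each given two of three single oral capsule doses plus a random placebo, with a 2-week washout. About 12 blood samples were taken over 24 h, then at 48 and 72 h. Plasma was assayed by validated HPLC-UV (LLOQ 48 ng/ml). Noncompartmental analysis: Cmax/Tmax observed, AUC0-t* by linear trapezoid, λz from the terminal log-linear phase, AUC0-∞ = AUC0-t* + C*/λz.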

[2] = Tmax in healthy human at […], po administered as single dose measured after 72 hrs by HPLC method; assay type: ADME, organism-based; set-up: route oral; conditions: in vivo; outline: as §1
[3] = Tmax in healthy human at 500 […], po administered as single dose measured after 72 hrs by HPLC method; assay type: ADME, organism-based; set-up: route oral; conditions: in vivo; outline: as §1
[4] = Tmax in healthy human at 1000 […], po administered as single dose measured after 72 hrs by HPLC method; assay type: ADME, organism-based; set-up: route oral; conditions: in vivo; outline: as §1
[5] = Tmax in healthy human at 1500 […], po administered as single dose measured after 72 hrs by HPLC method; assay type: ADME, organism-based; set-up: route oral; conditions: in vivo; outline: as §1
[6] = AUC (0 to t) in healthy human at 1500 […], po administered as single dose measured after 72 hrs by HPLC method; assay type: ADME, organism-based; set-up: time < 72 hr, route oral; conditions: plasma; outline: as §1
[7] = AUC (0 to t) in healthy human at 1750 […], po administered as single dose measured after 72 hrs by HPLC method; assay type: ADME, organism-based; set-up: time < 72 hr, route oral; conditions: plasma; outline: as §1
[8] = AUC (0 to t) in healthy human at 2000 […], po administered as single dose measured after 72 hrs by HPLC method; assay type: ADME, organism-based; set-up: time < 72 hr, route oral; conditions: plasma; outline: as §1
[9] = AUC (0 to infinity) in healthy human at […], po administered as single dose measured after 72 hrs by HPLC method; assay type: ADME, organism-based; set-up: time infinity, route oral; conditions: plasma; outline: as §1
[10] = AUC (0 to infinity) in healthy human at 500 […], po administered as single dose measured after 72 hrs by HPLC method; assay type: ADME, organism-based; set-up: time infinity, route oral; conditions: plasma; outline: as §1
[11] = Relative bioavailability based on AUC (0 to infinity) in healthy human at 1750 […], po administered as single dose by HPLC method; assay type: ADME, organism-based; conditions: in vivo
Outline: (§2)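 Relative bioavailability is AUC0-∞ at the test dose relative to the group's reference dose: 250 mg for group 1 (1,000 and 1,750 mg), 500 mg for group 2 (1,500 and 2,000 mg). Same volunteers, single oral doses, plasma sampling to 72 h and HPLC-UV assay as above.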

[12] = Relative bioavailability based on AUC (0 to infinity) in healthy human at 1500 […], po administered as single dose by HPLC method; assay type: ADME, organism-based; conditions: in vivo; outline: as §2
[13] = Relative bioavailability based on AUC (0 to infinity) in healthy human at 2000 […], po administered as single dose by HPLC method; assay type: ADME, organism-based; conditions: in vivo; outline: as §2
[14] = Oral clearance in healthy human at 250 to 2000 […] administered as single dose by HPLC method; assay type: ADME, organism-based; conditions: in vivo
Outline: (§3)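 Population PK model: one compartment, first-order absorption with lag time, first-order elimination, fitted to plasma HPLC concentrations from single oral doses of 250–2,000 mg in healthy fasting men. F for 250–500 mg was fixed at 1, and doses of 1,500–2,000 mg were assumed to share one F. Posterior predictive check used.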

Homo sapiens [15] = test: Volume of distribution in healthy human at 250 to 2000 […], po administered as single dose by HPLC method; assay type: ADME, organism-based; set-up: route oral; conditions: in vivo; outline: as §3
Homo sapiens [16] = test: Absorption time lag in healthy human at 250 to 2000 […], po administered as single dose by HPLC method; assay type: ADME, organism-based; set-up: route oral; conditions: in vivo; outline: as §3
[17] = Relative bioavailability in healthy human at 1000 […], po administered as single dose by HPLC method; assay type: ADME, organism-based; conditions: in vivo; outline: as §3
[18] = Relative bioavailability in healthy human at 1500 to 2000 […], po administered as single dose by HPLC method; assay type: ADME, organism-based; conditions: in vivo; outline: as §3
Homo sapiens [19] = test: Toxicity in healthy human assessed as occurrence of headache at […], po administered as single dose; assay type: organism-based; set-up: route oral; conditions: in vivo
Homo sapiens [20] = test: Toxicity in healthy human assessed as occurrence of dizziness at […], po administered as single dose; assay type: organism-based; set-up: route oral; conditions: in vivo
Homo sapiens [21] = test: Hepatotoxicity in healthy human assessed as elevated bilirubin level at 1000 […], po administered as single dose after 72 hrs; assay type: toxicity, organism-based; set-up: route oral; conditions: in vivo
Homo sapiens [22] = test: Hepatotoxicity in healthy human assessed as elevated alkaline phosphatase level at 1000 […], po administered as single dose after 72 hrs; assay type: toxicity, organism-based; set-up: route oral; conditions: in vivo
Homo sapiens [23] = test: Hepatotoxicity in healthy human assessed as elevated aspartate transaminase level at 1000 […], po administered as single dose after 72 hrs; assay type: toxicity, organism-based; set-up: route oral; conditions: in vivo
Homo sapiens [24] = test: Hepatotoxicity in healthy human assessed as elevated bilirubin level at 1000 […], po administered as single dose after 7 days post dosing; assay type: toxicity, organism-based; set-up: route oral; conditions: in vivo, 168 h
Homo sapiens [25] = test: Hepatotoxicity in healthy human assessed as elevated bilirubin level at 1000 […], po administered as single dose after 48 hrs; assay type: toxicity, organism-based; set-up: route oral; conditions: in vivo
Homo sapiens [26] = test: Hepatotoxicity in healthy human assessed as elevated alkaline phosphatase level at 1000 […], po administered as single dose after 48 hrs; assay type: toxicity, organism-based; set-up: route oral; conditions: in vivo
Homo sapiens [27] = test: Hepatotoxicity in healthy human assessed as elevated aspartate transaminase level at 1000 […], po administered as single dose after 48 hrs; assay type: toxicity, organism-based; set-up: route oral; conditions: in vivo
[28] = Cmax in healthy human at 250 mg, po administered as single dose measured after 72 hrs by HPLC method; conditions: in vivo
[29] = Cmax in healthy human at 500 mg, po administered as single dose measured after 72 hrs by HPLC method; conditions: in vivo
[30] = Cmax in healthy human at 1000 mg, po administered as single dose measured after 72 hrs by HPLC method; conditions: in vivo
[31] = Cmax in healthy human at 1500 mg, po administered as single dose measured after 72 hrs by HPLC method; conditions: in vivo
[32] = Cmax in healthy human at 1750 mg, po administered as single dose measured after 72 hrs by HPLC method; conditions: in vivo
[33] = Tmax in healthy human at 1750 mg, po administered as single dose measured after 72 hrs by HPLC method; conditions: in vivo
[34] = Tmax in healthy human at 2000 mg, po administered as single dose measured after 72 hrs by HPLC method; conditions: in vivo
[35] = AUC (0 to t) in healthy human at 250 mg, po administered as single dose measured after 72 hrs by HPLC method; conditions: plasma
[36] = AUC (0 to t) in healthy human at 500 mg, po administered as single dose measured after 72 hrs by HPLC method; conditions: plasma
[37] = AUC (0 to t) in healthy human at 1000 mg, po administered as single dose measured after 72 hrs by HPLC method; conditions: plasma
[38] = Terminal half life in healthy human at 250 mg, po administered as single dose measured after 72 hrs by HPLC method; conditions: in vivo, read-out: beta t1/2 (converted)
[39] = Terminal half life in healthy human at 500 mg, po administered as single dose measured after 72 hrs by HPLC method; conditions: in vivo, read-out: beta t1/2 (converted)
[40] = Terminal half life in healthy human at 1000 mg, po administered as single dose measured after 72 hrs by HPLC method; conditions: in vivo, read-out: beta t1/2 (converted)
[41] = Terminal half life in healthy human at 1500 mg, po administered as single dose measured after 72 hrs by HPLC method; conditions: in vivo, read-out: beta t1/2 (converted)
[42] = Terminal half life in healthy human at 1750 mg, po administered as single dose measured after 72 hrs by HPLC method; conditions: in vivo, read-out: beta t1/2 (converted)
[43] = Terminal half life in healthy human at 2000 mg, po administered as single dose measured after 72 hrs by HPLC method; conditions: in vivo, read-out: beta t1/2 (converted)
[44] = AUC (0 to infinity) in healthy human at 1000 mg, po administered as single dose measured after 72 hrs by HPLC method; conditions: plasma
[45] = AUC (0 to infinity) in healthy human at 1500 mg, po administered as single dose measured after 72 hrs by HPLC method; conditions: plasma
[46] = AUC (0 to infinity) in healthy human at 1750 mg, po administered as single dose measured after 72 hrs by HPLC method; conditions: plasma
[47] = AUC (0 to infinity) in healthy human at 2000 mg, po administered as single dose measured after 72 hrs by HPLC method; conditions: plasma
[48] = First-order absorption rate constant in healthy human at 250 to 2000 mg, po administered as single dose by HPLC method; conditions: in vivo

In the case of `C[C@@H]([C@H](N)C(=O)N[C@H](C(=O)O)[C@H]1O[C@@H](n2ccc(=O)[nH]c2=O)[C@H](O)[C@@H]1O)[C@H](O)c1ccc(O)cn1` [NIKKOMYCIN], the Cmax [1] is reported as 6420 ng/mL, the Tmax [2] is reported as 2 h and the Tmax [3] is reported as 3 h. It also gave a Tmax [4] of 4 h, a Tmax [5] of 2 h and an AUC(0-t) at 72 h [6] of 30300 ng·h/mL. It also gave an AUC(0-t) at 72 h [7] of 37400 ng·h/mL, an AUC(0-t) at 72 h [8] of 40200 ng·h/mL and an AUC(0-inf) [9] of 11600 ng·h/mL. It also gave an AUC(0-inf) [10] of 24600 ng·h/mL, a bioavailability [11] of 47% and a bioavailability [12] of 41%. It also gave a bioavailability [13] of 41%, a CL/F [14] of 367 mL/min and a Vd (Homo sapiens [15]) of 41.5 L. It also gave a Tlag (Homo sapiens [16]) of 0.695 h, a bioavailability [17] of 61.6% and a bioavailability [18] of 43.9%. For the same compound, the Activity (Homo sapiens [19]) was “Toxic”, the Activity (Homo sapiens [20]) was “Toxic” and the Activity (Homo sapiens [21]) was “Toxic”. For the same compound, the Activity (Homo sapiens [22]) was “Toxic”, the Activity (Homo sapiens [23]) was “Toxic” and the Activity (Homo sapiens [24]) was “Non-toxic”. The Activity (Homo sapiens [25]) was “Non-toxic”, the Activity (Homo sapiens [26]) was “Non-toxic” and the Activity (Homo sapiens [27]) was “Non-toxic”. For the same compound, the Cmax [28] was 2210 ng/mL, the Cmax [29] was 3990 ng/mL and the Cmax [30] was 5140 ng/mL. The Cmax [31] was 4850 ng/mL, the Cmax [32] was 6440 ng/mL and the Tmax [33] was 4 h. The Tmax [34] was 4 h, the AUC(0-t) at 72 h [35] was 11300 ng·h/mL and the AUC(0-t) at 72 h [36] was 24300 ng·h/mL. For the same compound, the AUC(0-t) at 72 h [37] was 32100 ng·h/mL, the half-life [38] was 2.53 h and the half-life [39] was 2.22 h. The half-life [40] was 2.06 h, the half-life [41] was 2.21 h and the half-life [42] was 2.12 h. The half-life [43] was 2.09 h, the AUC(0-inf) [44] was 32500 ng·h/mL and the AUC(0-inf) [45] was 30600 ng·h/mL. For the same compound, the AUC(0-inf) [46] was 37900 ng·h/mL, the AUC(0-inf) [47] was 40700 ng·h/mL and the Ka [48] was 0.000113 s⁻¹.
